# PolyA inh: yeast polyadenylation inhibition. S. cerevisiae SKY197-pL101 polyadenylation reporter, beta-gal luminescence; efflux-impaired pdr1/pdr3 knockout yeast; score 100 = 6 SD above DMSO. activity score, % at 12 µM. 300,000 tested, 0.02% active;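 active means lowest replicate activity score at least 50, where 100 means six control SD above control mean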;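 further: yeast exposed to compound for 9 h at 30 °C; higher score means more reporter readthrough which indicates perturbed polyadenylation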
# AHR act: activates the human aryl hydrocarbon receptor; P35869; AHR-responsive luciferase reporter cells, luminescence; activation, % at 5 µM; 320,000 tested, 2.5% active; in the data active means activation above about 47%;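 further: 0% = vehicle wells and 100% = reference agonist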
# procasp7 counter: counter-screen for procaspase-3 activators: activators of human procaspase-7; P55210; recombinant procaspase-7, Ac-DEVD-pNA absorbance 405 nm; D23A/D198A/D206A triple mutant, cannot self-cleave; scale: DMSO 0, 5 µM enzyme 100; activation, % at 8.5 µM; 330,000 tested, 0.093% active; AID 463210;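 active means percent activation above the screen-wide mean plus 3 SD, cut at about 25% in these data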
# Target sequence (P55210 whole entry D23A/D198A/D206A): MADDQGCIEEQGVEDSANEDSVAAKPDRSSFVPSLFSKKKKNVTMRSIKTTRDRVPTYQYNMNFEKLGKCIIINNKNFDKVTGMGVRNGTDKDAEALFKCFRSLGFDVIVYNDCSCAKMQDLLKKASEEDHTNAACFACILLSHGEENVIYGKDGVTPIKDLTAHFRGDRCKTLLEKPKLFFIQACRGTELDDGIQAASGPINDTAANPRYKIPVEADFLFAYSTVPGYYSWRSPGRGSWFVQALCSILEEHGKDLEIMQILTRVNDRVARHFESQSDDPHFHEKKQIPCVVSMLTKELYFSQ
#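 Assay system: Uncleavable procaspase-7 mutant enzyme / Input: 2 µM procaspase-7 mutant as dispensed / Dosing: single nominal 8.5 µM compound dose, 0.8% DMSO final / Timing: 1 h enzyme–compound preincubation and 2 h substrate reaction, both 25 °C / Detection: p-Nitroaniline absorbance at 405 nm, read at 0 and 120 min / Replication: singlicate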
# procasp3 activ: activators of human procaspase-3; 330,000 tested, 0.11% active; activation, % at 8.5 µM; recombinant procaspase-3 D3A, Ac-DEVD-pNA absorbance 405 nm; AID 463141; P42574;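 active means activation above the mean of all tested compounds plus 3 SD, cut at about 21% in these data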;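 further: 0% = DMSO alone and 100% = DMSO wells spiked with extra 5 µM PC-3 D3A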
#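 Evaluation: percent activation relative to control range; Material: Procaspase-3 D3A mutant, all three cleavage aspartates alanine; Compound: single dose, 8.5 µM nominal compound, 0.8% DMSO; Replication: one well per compound; Signal: absorbance at 405 nm, 0 and 120 min; Schedule: 1 h preincubation plus 2 h reaction at 25 °C.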
# Numbers without * were called inactive; . = no result shown. Sampled rows, rich in hits. Any-hit rate of the full collection: about 2.6%.
SMILES,PolyA inh,AHR act,procasp7 counter,procasp3 activ
CC(=O)Nc1ccc(S(=O)(=O)NNC(=O)c2cc3c4ccccc4n(C)c3s2)cc1,-22,75*,-13,2
CC(=O)Nc1ccc(S(=O)(=O)Nc2nc3ccccc3nc2N2CCc3ccccc3C2)cc1,4,54*,4,-1
Cc1ccc(SC[C@H](CC(C)C)N2CCN(CCc3ccccc3)CCC2=O)cc1,0,.,.,.
CCC[C@H]1COCCS(=O)(=O)N1Cc1ccc(Br)cc1,0,2,-4,-1
Cc1cc(Cl)cc(C)c1OCCCCCn1ccnc1,-2,28,-5,-1
COCCN1CC(=O)N2C(c3cccc(OC)c3)c3[nH]c4ccccc4c3C[C@H]2C1=O (stereo partly drawn),-1,10,4,2
COc1ccc(S(=O)(=O)N2CCN(CC(=O)NC3CC3)CC2)cc1,-18,-2,0,2
CN(C)c1nnnn1-c1ccc(OC(F)(F)F)cc1,6,-4,1,-3
CSCC[C@H](NC(=O)c1ccco1)c1nnc2ccccn12,7,1,3,9
Cc1ccc(N2CC(C(=O)Nc3ccccc3OC(F)F)CC2=O)cc1 (stereo not drawn),.,-1,-1,6
CNC(=O)c1ccsc1NC(=O)c1ccc(Cl)s1,-6,66*,0,4
Cc1cccc2c1nc(-c1ccccc1)n1nnnc21,-12,57*,-1,6
O=C(NC1CCCC1)c1cccc(S(=O)(=O)N2CCOCC2)c1,.,1,4,-3
O=C(Nc1nc2ccccc2n1CCN1CCCC1)c1ccc(Cl)cc1,.,54*,2,10
CN(C)c1ccc(CNc2ccc3c(c2)ncn3C)cc1,5,-1,-6,8
NC(=S)Nc1ccc(S(=O)(=O)c2ccc(NC(N)=S)cc2)cc1,5,6,0,1
COc1ccc2sc(-c3ccccc3OC)c(C#CCCO)c2c1,.,74*,-3,10
CCCCn1c(/C=C/c2ccco2)nc2ccccc21,-26,20,-6,-2
Cc1cc2ncn(/N=C/c3ccc4c(c3)OCO4)c2cc1C,-9,55*,-3,4
COc1cc(C(=O)N/N=C(\C)c2ccccn2)cc(OC)c1OC,7,63*,11,-10
CCN(CC1COc2ccccc2O1)C(=S)NC1CC2CCC1C2 (stereo not drawn),-23,2,0,3
C/C(=C\C=C(C#N)C#N)c1cc(C#N)c(N)o1,59*,.,.,.
COc1ccc(CNC(=O)CN(C)Cc2ccc(C(C)(C)C)cc2)cc1,6,-2,-2,-9
COc1cc(N)ccc1NC(=O)c1cccs1,-2,60*,-6,4
COCCCN1C(=O)c2ccc(C(=O)Nc3ccccc3OC)cc2C1=O,-31,67*,0,8
SMILES,PolyA inh,AHR act,procasp7 counter,procasp3 activ
c1ccc(-c2ccccc2-c2nc(-c3cccnc3)no2)cc1,-41,8,0,2
NC(=O)c1c(NC(=O)c2ccco2)sc2c1CCC2,-12,76*,6,0
CCn1cc(Br)c(C(=O)Nc2nccs2)n1,1,57*,13,3
Clc1ccc(-c2csc(N3CCc4ccccc4C3)n2)cc1,-3,52*,-1,-3
CCc1ccc(S(=O)(=O)NC2CC(C)(C)NC(C)(C)C2)cc1,12,3,-7,-3
Cc1ccc2[nH]c(-c3cccc(F)c3)cc(=O)c2c1,12,50*,3,3
O=C(NNC(=S)Nc1ccc(Cl)cc1)c1ccccc1OC(F)F,-8,104*,-2,4
COc1ccccc1Nc1nc(-c2cccs2)cs1,-10,43,-2,-13
CCOc1ccc(OCC)c(NC(=O)C2CCCN2S(=O)(=O)c2cccc3cccnc23)c1 (stereo not drawn),8,47*,-6,-3
CC1CCN(C(=O)c2cc3ccccc3o2)CC1,-14,-7,-3,-7
CC[C@H]1C(c2ccc(F)cc2)=NN(c2ccccc2)[C@@H]1CO,.,.,2,-1
